UBC13 polyUb: UBC13 polyubiquitin chain formation inhibitors, primary screen, biochemical, TR-FRET, uHTS; Ubiquitin-conjugating enzyme E2 N (Homo sapiens), P61088; inhibition, % at 20 µM; hit rate 0.47% among 330,000; AID 485273, 2010; in the data active = inhibition above about 45%, passing the limit was not always enough
Target sequence (P61088 whole entry, looked up): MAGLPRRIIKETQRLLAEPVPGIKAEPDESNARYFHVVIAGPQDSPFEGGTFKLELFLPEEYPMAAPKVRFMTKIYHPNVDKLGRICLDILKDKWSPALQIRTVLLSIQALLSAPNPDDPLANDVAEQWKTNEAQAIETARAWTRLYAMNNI
PfGluPho inh: PfG6PD enzyme inhibitors, primary screen, biochemical, fluorescence intensity, uHTS; glucose-6-phosphate dehydrogenase-6-phosphogluconolactonase (Plasmodium falciparum 3D7); hit rate 0.78% among 350,000; inhibition, % at 20 µM; PfGluPho enzyme, NADPH resazurin-diaphorase fluorescence;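 active = inhibition reaching at least a set limit at 20 µM in the primary screen, cut at about 59% in these data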
Apaf-1 inh: inhibitors of human Apaf-1 apoptosome, primary screen, biochemical, DEVD-Rh110 fluorescence, uHTS | Apoptotic protease-activating factor 1 (Homo sapiens), O14727 | reconstituted apoptosome caspase-3 activity | inhibition, % at 20 µM | hit rate 0.71% among 330,000; active = inhibition of at least 40% at 20 µM
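Assay system: Apoptosome proteins | Medium: pH 7.5 Hepes buffer with CHAPS, BSA, DTT | Also added: Cytochrome c and DEVD-Rh110 substrate | Times: 30 min plus 50 min, RT | Detection: Rhodamine 110 fluorescence at Ex 480/Em 540 nm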
PfM18AAP inh: PfM18AAP inhibitors, malaria aminopeptidase, primary screen, biochemical, QFRET, recombinant enzyme; AID 1822, 2009; hit rate 1.2% among 290,000; H-Glu-NHMec fluorogenic cleavage; inhibition, % at 7.35 µM;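 active = inhibition above the campaign mean inhibition over all tested compounds plus 3 SD, cut at about 28% in these data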
EBNA-1 inhibitor: EBNA-1 DNA-binding inhibitors, primary screen, biochemical, fluorescence polarization; inhibition, % at 14.8 µM; hit rate 0.34% among 300,000; in the data active = inhibition above about 28%
ZTA counter: counter-screen for EBNA-1 inhibitors: inhibitors of Epstein-Barr virus ZTA | ZTA-DNA binding, fluorescence polarization | inhibition, % at 11 µM | hit rate 0.15% among 320,000 | AID 2234; in the data active = inhibition above about 33%
Target sequence (P03206 whole entry, looked up): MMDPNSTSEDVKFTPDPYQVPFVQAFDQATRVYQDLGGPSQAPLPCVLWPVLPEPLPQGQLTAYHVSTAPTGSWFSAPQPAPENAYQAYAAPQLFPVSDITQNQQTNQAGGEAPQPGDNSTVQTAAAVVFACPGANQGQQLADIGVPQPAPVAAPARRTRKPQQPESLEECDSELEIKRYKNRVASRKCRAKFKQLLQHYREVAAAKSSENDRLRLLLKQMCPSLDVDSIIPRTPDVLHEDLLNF
Numbers stand for hits; n = inactive; x = no result given. A selection: hits, their analogues and other compounds. The true share with any hit is near 2.9%.

SMILES	UBC13 polyUb	PfGluPho inh	Apaf-1 inh	PfM18AAP inh	EBNA-1 inhibitor	ZTA counter
CCOc1cc(-c2c(C#N)c(N)nc3c2CCc2ccccc2-3)ccc1O	n	n	n	n	n	n
Cc1cc2cc(CNC(=O)c3ccc(C)c([N+](=O)[O-])c3)ccc2[nH]1	n	n	n	n	n	n
CCc1ccccc1NC(=S)N(CCCN1CCOCC1)Cc1ccccn1	n	n	n	n	n	82
COc1ccc(-c2nn(Cc3ccccc3)cc2C(=O)N2CCN(c3ncccn3)CC2)cc1OC	n	n	n	x	x	n
COc1ccccc1CNC(=O)C1Cc2cc(S(=O)(=O)N3CCCCC3)ccc2N1C(C)=O (stereo unspecified)	n	n	n	n	n	n
CNC(=O)c1cc2c(ccc3ccccc32)o1	n	n	n	n	n	n
Cc1cc2c(=O)n(C)c(SCC(=O)Nc3ccc(F)cc3)nc2s1	x	n	x	x	x	x
Cc1cc(/C=N/NC(N)=S)c(O)c(/C=N/NC(N)=S)c1	n	n	n	45	n	n
COc1ccc2sc(-c3ccc(S(C)(=O)=O)cc3)c(C(=O)NCCCN3CCCC3=O)c2c1	n	n	n	x	x	x
c1ccc(-c2c(-c3ccccc3)n(Cc3ccco3)c3ncnc(NCCCn4ccnc4)c23)cc1	n	n	42	n	n	n
Cc1ccc(F)cc1NC(=O)C12CC3CC(C1)CC(n1cnc([N+](=O)[O-])n1)(C3)C2	n	n	n	n	n	n
Cc1ccc(Nc2nnns2)cc1	n	60	n	n	n	n
COc1cc2c(cc1OC)CN(S(=O)(=O)/C=C/c1ccccc1)CC2	n	n	n	n	n	n
Cc1ccc(S(=O)(=O)N2C[C@@H]3[C@H]4CC[C@H](C4)[C@@H]3[C@@H](C)[C@@H]2c2cn(Cc3ccccc3)c3ccc(F)cc23)cc1	x	n	n	x	x	x
O=C(O)CCCNc1cc(N2CCC3(CC2)OCCO3)c2noc3c2c1C(=O)c1ccccc1-3	n	x	n	n	93	143
Cc1sc2ccc3sccc3c2[n+]1C	n	n	n	30	n	n
COc1ccc(S(=O)(=O)N2CCCCCC2)cc1C(=O)N(C)CCOc1ccccc1	n	n	55	x	n	n
Oc1ccc(C(=S)N2CCN(c3cccc(Cl)c3)CC2)cc1	n	n	n	n	n	n
S=c1nccc(-c2cccs2)[nH]1	n	n	n	29.0	n	n
CC(C)(C)C(=O)NC1=NN(c2c(Cl)cc(Cl)cc2Cl)C(=O)C1	n	n	68	n	n	n
O=C(O)c1ccc(N/N=C2/CCSc3ccc(F)cc32)cc1	n	n	n	29	n	n
Cc1nn(-c2ccccc2)c2c1C(c1ccc(O)c(O)c1)N1C(=N2)C(Nc2ccccc2)=Nc2ccccc21 (stereo unspecified)	n	n	n	34	n	n
COc1cc([C@@H]2c3cc4c(cc3[C@@H](O)[C@@H](CO)[C@@H]2CO)OCO4)cc(OC)c1O[Si](C)(C)C(C)(C)C	n	x	n	x	n	34
NC(=S)N/N=C/c1cccc(O)c1O	n	n	n	40	n	n
O=c1[nH]c2ccccc2c2cn(-c3ccccc3)nc12	n	64	n	n	n	n
SMILES	UBC13 polyUb	PfGluPho inh	Apaf-1 inh	PfM18AAP inh	EBNA-1 inhibitor	ZTA counter
CCOC(=O)c1cc2c(=O)n3ccccc3nc2n(Cc2ccco2)c1=NC(=O)c1ccc(OC)cc1OC	n	n	n	n	n	n
COc1ccc(OC)c(NC(=O)c2cc3n(n2)C(C(F)(F)F)CC(c2ccc4c(c2)OCO4)N3)c1 (stereo unspecified)	n	n	n	n	n	n
Cc1cccc(NC(=S)NNC(=O)c2ccc(O)cc2O)c1C	n	n	n	29	n	n
N#C/C(=C\c1cccnc1)C(=O)Nc1ccccc1[N+](=O)[O-]	n	n	n	n	n	n
O=C(NC(=S)N1CCN(c2ccc(O)cc2)CC1)c1cccs1	n	n	n	31	n	n
CCNC(=S)NNC(=S)NCc1ccccc1	n	n	n	32	n	n
Cc1ccc(C)c(/C=N/Nc2nc3ccccc3c(=O)n2O)c1	n	n	n	30.9	n	n
CCCS(=O)(=O)N1CCCC(C(=O)NCCCN(CC)c2cccc(C)c2)C1 (stereo unspecified)	n	n	n	n	n	n
CCN(CC)C(=O)CSc1nc2cc3c(cc2c(=O)n1CCCC(=O)NCc1ccc(OC)cc1)OCO3	n	n	n	n	n	n
CC(=O)O[C@@H]1[C@@H](O)[C@@H](O)[C@H](Oc2c(-c3ccc(O)cc3)oc3c(CC=C(C)C)c(O)cc(O)c3c2=O)O[C@H]1C	46	n	n	x	n	n
CC(CCn1cccn1)NC(=O)CCc1nnc(C2CCCCC2)o1 (stereo unspecified)	n	n	n	n	n	n
CC1=NN(c2ccc(C)c(C)c2)C(=O)C1C(c1cccc(O)c1)C1C(=O)N(c2ccc(C)c(C)c2)N=C1C (stereo unspecified)	n	n	87	n	n	n
Cc1cccc(C(=O)N/N=C/c2ccncc2)c1	n	n	n	n	n	n
O=C(CSc1nc(C2CC2)nc2ccccc12)Nc1ccccc1N1CCOCC1	n	n	n	n	n	n
NC(=O)c1c(NC(=O)COC(=O)c2ccc(O)c(Cl)c2)sc2c1CCCC2	n	n	n	x	x	x
CCC1CCc2c(sc(NC(=O)C3c4ccccc4Oc4ccccc43)c2C(N)=O)C1 (stereo unspecified)	n	n	n	n	n	n
CCOCCCNC(=O)c1ccc2c(c1)N(Cc1ccccc1)C(=O)CS2=O (stereo unspecified)	n	n	n	28	n	n
COc1ccc(N2C(=O)[C@@H]3[C@H](C2=O)[C@H]2C=CC=NN2[C@@H]3C(=O)Nc2ccc(Cl)cc2)cc1	n	n	n	n	n	n
Oc1ccc(C=Nc2ccc3ncccc3c2)c(O)c1	n	x	95	n	n	n
COc1ccc(OC)c(C2CC(=O)N3CN(c4cccc(Cl)c4)CSC3=C2C#N)c1 (stereo unspecified)	n	n	80.5	n	n	n
ClC(/C=N/n1cnnc1)=C/c1ccccc1	n	n	n	31.7	n	n
CC(O)C(C(=O)OCc1ccc([N+](=O)[O-])cc1)N1C(=O)c2ccccc2C1=O (stereo unspecified)	x	n	x	n	n	n
Cc1ccc2nc(-c3ccc(SCC(=O)O)nc3)[nH]c2c1	n	n	n	n	n	n
CSc1ccccc1OCc1cc(C(=O)N2CCc3c(Cl)cccc3C2)no1	n	n	n	n	n	n
O=C(Nc1ccccc1)Oc1ccc[nH]c1=O	n	n	61	n	n	n

From PubChem BioAssay
